# In the library only some 0.96% were active in any assay of this set; here they are far more common.
# MEP2-GFP yeast: modulators of MEP2-GFP levels in yeast, primary screen, S. cerevisiae, multiplex flow cytometry, MLPCN library; AID 2016, 2009; actives 0.51% (n = 330,000); S. cerevisiae MEP2-GFP strain, 3 h; 100% = DMSO control level; GFP response vs DMSO, % at 10 µM;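 active = GFP response versus DMSO above a set limit, roughly screen mean plus 3 SD, cut at about 180% in these data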;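 note: median GFP fluorescence of the barcode-gated MEP2-GFP cells per well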
# CIT2 TOR yeast: modulators of CIT2-GFP expression in yeast, primary screen, S. cerevisiae, GFP fusion, multiplex flow cytometry, MLPCN library | S. cerevisiae CIT2-GFP strain, 3 h; 100 means same as DMSO wells | GFP response vs DMSO, % at 10 µM | actives 0.065% (n = 320,000);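 active = GFP response relative to DMSO above a set limit, near the screen mean plus 3 SD, cut at about 150% in these data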;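 note: ratio of well median GFP fluorescence to mean of DMSO wells on the plate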
# T cell HTS: modulators of CD8 T cell-vesicle binding, primary screen, mouse 2C CD8+ T cells, flow cytometry | 2C CD8+ T cell-vesicle binding; active compounds read low | response (vesicle binding), % at 7 µM | actives 0.068% (n = 330,000);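 active = response, share of CD8 T cells binding vesicles, and their 90th percentile fluorescence all below set limits, cut at about 80% in these data, passing the limit was not always enough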;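 note: values below 100% mean blocked vesicle binding to the CD8+ T cells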
#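 Assay system: 2C TCR transgenic mouse naive CD8+ T cells, MACS-purified | Read-out: CD8+ gate FL2 mean fluorescence as % of same-row positive control | Signal: High-throughput flow cytometry with anti-B7-1 and anti-CD8 staining | Timing: Binding step 1.5 h, 37 °C, antibody labelling 20 min, ice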
# LAP4 TOR yeast: modulators of LAP4-GFP expression in yeast, primary screen, S. cerevisiae, multiplex flow cytometry, MLPCN library | 3 h; median GFP as percent of DMSO wells | GFP response vs DMSO, % at 10 µM | actives 0.34% (n = 320,000);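 active = GFP response vs DMSO above a set limit, about the screen mean plus 3 SD, cut at about 150% in these data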
# RPL19A-GFP yeast: RPL19A-GFP expression modulators in yeast, primary screen, cell-based, S. cerevisiae, multiplex flow cytometry, MLPCN; AID 2025, 2009; S. cerevisiae RPL19A-GFP strain, 3 h; active compounds read low; percent response vs DMSO, % at 10 µM; actives 0.3% (n = 330,000);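 active = percent response vs DMSO below 50%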;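 note: median channel GFP fluorescence of the barcoded RPL19A-GFP strain; ratio of sample median GFP to plate DMSO average so 100% = DMSO; lower means less RPL19A-GFP as with rapamycin TOR inhibition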
# AGP1-GFP MLPCN: modulators of AGP1-GFP expression in yeast TOR pathway, primary screen, cell-based, multiplex flow cytometry, S. cerevisiae, MLPCN library; 3 h; GFP as percent of DMSO wells; GFP response vs DMSO, % at 10 µM; actives 0.02% (n = 320,000);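 active = GFP response relative to DMSO above a set limit, near screen average plus 3 SD, cut at about 150% in these data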;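 note: median GFP channel fluorescence of the gated AGP1 strain per well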
# LAP4 cherry2: LAP4-GFP expression modulators in yeast, confirmation, cell-based, second cherry pick, flow cytometry; AID 2621, 2010; actives 20% (n = 590); S. cerevisiae LAP4-GFP strain, 3 h; shares compounds with LAP4 TOR yeast; GFP response vs DMSO, % at 10 µM;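 active = GFP signal as percent of the solvent control above about 150%, meaning raised reporter expression, limit read from the data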;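 note: ratio of well median GFP fluorescence to plate DMSO mean so 100% = DMSO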
# MEP2 cherry2: modulators of MEP2-GFP levels in yeast, confirmation, S. cerevisiae, flow cytometry GFP, second cherry picks. shares compounds with LAP4 TOR yeast. S. cerevisiae MEP2-GFP strain, 3 h. GFP response vs DMSO, % at 10 µM. actives 10% (n = 590). AID 2622, 2010;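 active = GFP signal above 150% of the solvent control wells, that is a rise of more than half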;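 note: median channel GFP fluorescence of all gated yeast cells per well; ratio of median GFP to plate DMSO average so 100% = DMSO level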
# RPL19A-GFP pick2: RPL19A-GFP modulators in TOR pathway yeast, confirmation, cell-based, S. cerevisiae, flow cytometry, second cherry pick | GFP response vs DMSO, % at 10 µM | shares compounds with LAP4 TOR yeast | AID 2623, 2010 | S. cerevisiae RPL19A-GFP strain, 3 h; active compounds read low; 100% means same as DMSO wells | actives 3% (n = 590);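 active = under 65% GFP response relative to DMSO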;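 note: median GFP channel fluorescence per well over the all cells gate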
# CIT2 GFP CP2: modulators of CIT2-GFP expression in yeast, confirmation, flow cytometry, second cherry pick, single plex; shares compounds with LAP4 TOR yeast; S. cerevisiae CIT2-GFP strain, 3 h; DMSO control wells read 100%; GFP response vs DMSO, % at 10 µM; actives 8% (n = 590); AID 2624, 2010;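 active = GFP response vs DMSO above about 150%, limit read from the data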;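 note: median green fluorescence per well over all gated yeast cells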
# AGP1 GFP CP2: AGP1-GFP expression modulators, hit retest, confirmation, cell-based, flow cytometry, S. cerevisiae, cherry pick set 2; shares compounds with LAP4 TOR yeast; S. cerevisiae AGP1-GFP strain, 3 h; percent response vs DMSO, % at 10 µM; 590 tested, under 10 active; AID 2643, 2010;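 active = over 150 percent of DMSO response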;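 note: median GFP channel fluorescence over all cells without mother daughter split; sample median GFP divided by mean DMSO control so 100% equals DMSO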
# s288c autofluor: compound autofluorescence in yeast s288c, dose response, artefact control for yeast TOR pathway GFP screen, s288c strain | shares compounds with LAP4 TOR yeast | S. cerevisiae s288c, 520 nm autofluorescence, flow cytometry, 3 h; active compounds read high; zero means same as solvent-only cells | fluorescence change (kMESF span) at 33 µM | 610 tested, under 10 active | AID 2757, 2010;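 active = fluorescence span over the dose series, or activity score, above about 33, limit read from the data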
# s288c autofl DR: autofluorescence of compounds in yeast s288c, dose response, artefact control for yeast TOR pathway GFP screen, primary hits, KU SAR, s288c parental; AID 488829, 2010; 110 tested, under 10 active; S. cerevisiae s288c parental, compound autofluorescence, flow cytometry, 3 h; shares compounds with LAP4 TOR yeast; fluorescence change (span) at 33 µM;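 active = fluorescence change span, or the activity score built from it, above 25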
# TORC1 bypass gr: wild-type yeast growth inhibition sparing TORC1 bypass cells, mechanism study for yeast TOR pathway GFP screen, BY4741 wild type, TORC1 bypass strain. S. cerevisiae BY4741 spot growth rating, 48-72 h; active compounds read low. 120 tested, under 10 active. growth rating (0-3) at 30 µM. shares compounds with LAP4 TOR yeast;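 active = growth rating at most 1 for wild type yeast while the TORC1 bypass strain still grows fully, rated 3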
# * = called active by the depositor; . = no result given.
SMILES,MEP2-GFP yeast,CIT2 TOR yeast,T cell HTS,LAP4 TOR yeast,RPL19A-GFP yeast,AGP1-GFP MLPCN,LAP4 cherry2,MEP2 cherry2,RPL19A-GFP pick2,CIT2 GFP CP2,AGP1 GFP CP2,s288c autofluor,others
COCCSc1nc(N)c(NC(=O)c2ccc(OC)cc2)c(=O)[nH]1,103,103,131,91,103,93,.,.,.,.,.,.,
COc1cc(/C=C2\CC/C(=C\c3cc(OC)c(O)c(OC)c3)C2=O)cc(OC)c1O,184*,126,924,138,98,105,146,141,111,165*,111,2.7,
CCOc1ccccc1C(=O)Nc1ccc2nc(N3CCN(c4ncccn4)CC3)cc(C)c2c1,109,103,308,108,90,97,.,.,.,.,.,.,
CC(Oc1ccc(Br)cc1)C(=O)Nc1nc(-c2ccccn2)cs1 (configuration not stated),98,96,540,168*,101,72,.,.,.,.,.,1.1,s288c autofl DR=0.29;TORC1 bypass gr=3
O=C(O)/C=C/C(=O)c1ccc2c(c1)CCc1ccccc1-2,89,60,714,226*,72,78,129,165*,69,87,77,1.2,
CN(C)c1ccc(C(CNC(=O)COc2ccc(Cl)cc2)N2CCCC2)cc1 (configuration not stated),95,92,323,93,97,97,.,.,.,.,.,.,
COC(=O)C1=C(C(=O)OC)[C@@H]2N(C)c3ccc(OC)cc3[C@@]23C[C@@H](C(=O)OC)N(C(=O)NC2CCCCC2)C3=N1,95,96,340,125,102,91,.,.,.,.,.,.,
CCOC(=O)Cn1c2c(c(=N)c3c1CCC3)CCC2,100,102,213,98,98,103,.,.,.,.,.,.,
Cc1cccc(CCNC(=O)C2CCN(S(=O)(=O)c3cccc4cccnc34)CC2)c1,120,106,239,102,100,98,.,.,.,.,.,.,
C=CC[C@@H](CC(=O)OC(C)(C)C)C(=O)OC[C@@H]1CCCN1C(=O)[C@@H](CC=C)CC(=O)N[C@H](CO)Cc1ccccc1,98,66,286,198*,83,95,99,94,100,106,95,.,
COc1ccc(CNC(=O)CSc2ncn[nH]2)cc1OC,97,101,225,89,100,96,.,.,.,.,.,.,
CCOC(=O)CS(=O)(=O)c1nc(-c2ccc(F)cc2)cc(C(F)(F)F)n1,104,81,259,172*,94,88,.,.,.,.,.,0.51,
COc1ccnc(CSC(N)=Nc2cccc(C(F)(F)F)c2)c1,91,86,433,93,95,89,.,.,.,.,.,.,
COCCCNc1nc(N)c([N+](=O)[O-])c(Nc2cccc(F)c2)n1,.,.,.,.,.,.,.,.,.,.,.,.,s288c autofl DR=0.16;TORC1 bypass gr=3
O=C1ON=C(c2ccccc2)/C1=C/c1ccco1,98,73,172,169*,91,80,.,.,.,.,.,1.9,s288c autofl DR=0.73;TORC1 bypass gr=3
COc1ccc(CNC(=O)CN(C(=O)CCC(=O)Nc2nccs2)c2ccccc2C)cc1,97,100,350,100,100,100,.,.,.,.,.,.,
O=C1ON=C(c2ccccc2)/C1=C/c1ccc(-c2ccccc2[N+](=O)[O-])o1,91,88,396,179*,86,86,150*,117,100,106,98,0.6,
CCOc1ccccc1/C=c1\sc2ncnn2c1=O,87,68,648,275*,97,66,226*,112,108,110,89,0.91,
CN1C(=O)[C@@H]2C[C@@]3([C@@]45C[C@H]6C(=O)N(C)[C@@H](Cc7ccccc7)C(=O)N6[C@@H]4Nc4ccccc45)c4ccccc4N[C@H]3N2C(=O)[C@@H]1Cc1ccccc1,94,129,554,155*,99,94,97,96,103,108,100,.,
O=[N+]([O-])c1ccc(O)c2ncccc12,105,82,901,313*,97,106,275*,159*,100,120,129,1.3,s288c autofl DR=0.73;TORC1 bypass gr=3
CCOc1ccc(NC(=O)CSc2nnc(C)n2CC)cc1,103,108,203,82,108,111,.,.,.,.,.,.,
CC(=O)C(Cl)C(=O)Nc1ccccc1 (configuration not stated),.,.,.,.,.,.,120,121,103,123,112,.,
O=C(CSc1ccsc1[N+](=O)[O-])N1CCN(c2ccccn2)CC1,102,101,189,97,103,99,.,.,.,.,.,.,

# Screens: PubChem BioAssay, NMMLSC
